Where “and” joins values, the source holds several entries; their conditions need not be identical. Equal entries are not always repeated. Where two headings read alike, the source gives them in different places. Marks after values point to notes of the source that are not given here.
How the values were obtained:
[1] = 1:1 Cu(II) complex, Damu et al.; cited from earlier work
[2] = cited from earlier work
Cu [3] = assay type: binding; conditions: 1:1 Cu(II) complex, aqueous solution, 25°C, I = 0.1
[4] = cited from earlier work; remark: listed apart in the source
[5] = Aqueous solubility of neutral ligand; assay type: physicochemical
[6] = Protonation constants by potentiometric or spectrophotometric titration; assay type: physicochemical; conditions: aqueous solution, 25°C, 0.1 M KCl; concentration constants based on p[H]
Summary of the method: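 The glass electrode was calibrated by titrating 5 mM HCl in 0.1 M KCl with standardized 0.1 M KOH (25°C, Gran's method); constants are on p[H], not activity. Ligand (1 or 5 mM, 0.1 M KCl, 25°C; basic sites pre-protonated with ≥1 equiv HCl where needed) was titrated stepwise with 0.1 M KOH and fitted by non-linear least squares. Values are from three independent titrations as standard deviation of the mean. Adding 0.11 gives mixed-mode constants.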

Cu [7] = assay type: binding; conditions: for pCu = −log [Cu(I)aq]: 10 μM ligand and 1 μM Cu(I), pH 7.0, I = 0.1; for logβ2’ (apparent, 2:1 Cu(I) complex): pH 7.0 (0.1 M KClO4); for logβ2 of the 2:1 Cu(I) complex: recommended cumulative average, aqueous solution 25°C
[8] = Cyclic voltammetry of the ligand-bound Cu; assay type: physicochemical; conditions: pH 5.0, 10 mM PIPBS, 0.1 M KClO4, Cu(II/I) complex
Summary of the method: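 Cyclic voltammetry was run under argon in 10 mM PIPBS pH 5 with 0.1 M KClO4 electrolyte. Half-wave potentials were referenced to ferrocenium (0.40 vs. SHE) or ferroin.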

[9] = spectrophotometric competition titration with MCL-1

OCCN(CCO)Cc1ccccn1 [DHEAMP, N,N-bis(2-hydroxyethyl)-N-(2-pyridylmethyl)amine]
logKCu(II)L [1]: 9.2±0.1 | protonation constant ([2]; lit.): 6.92±0.01 | log KCu(II)L (Cu [3]): 9.21±0.02

CCSCCN(CCSCC)CCSCC [TEMEA]
protonation constant ([2]; aqueous solution): 8.32 | protonation constant ([2]; extrapolated from data acquired in 80% water-methanol): 7.1

C1CSCCCSCCCSCCCSC1 [[16]aneS4]
logKCu(I)L [4]: 12.0

O=C(O)c1cc(-c2cc(C(=O)O)c3ccccc3n2)nc2ccccc12 [BCA, 2,2′-bicinchoninic acid]
solubility in aqueous solution [5]: not soluble at millimolar concentrations | protonation constant ([2]; 0.2 M ionic strength): 3.74±0.04 | logKH1 [6]: 3.80(2) | pCu = −log [Cu(I)aq] (Cu [7]): 13.5 | logβ2 Cu(I) (Cu [7]; competition titration with PEMEA): 17.63±0.05 | logβ2’ (apparent, 2:1 Cu(I) complex) (Cu [7]): 17.7 ^e | logβ2 of the 2:1 Cu(I) complex (Cu [7]): 17.66(3) ^d | logβ2 Cu(I) (Cu [7]; [9]): 17.67±0.03

Cc1cc(-c2ccc(S(=O)(=O)O)cc2)c2ccc3c(-c4ccc(S(=O)(=O)O)cc4)cc(C)nc3c2n1 [BCS, bathocuproine disulfonate]
logβ2 Cu(I) ([4]; previously reported): 19.9 | protonation constant ([2]; previously reported): 5.7 | logKH1 [6]: 5.70(2) | pCu = −log [Cu(I)aq] (Cu [7]): 16.6 | logβ2 Cu(I) (Cu [7]; from half-wave potential and Cu(II) logβ2 via Equation (1)): 20.81±0.08 | logβ2’ (apparent, 2:1 Cu(I) complex) (Cu [7]): 20.8 ^e | logβ2 of the 2:1 Cu(I) complex (Cu [7]): 20.81(2) ^d | logβ2 Cu(I) (Cu [7]; [9]): 20.80±0.03 | E^f vs. SHE (half-wave potential) [8]: 0.626 V and 0.626(1) V

CC#N [acetonitrile]
logβ1 Cu(I) ([4]; kinetic method): 2.63 | logβ2 Cu(I) ([4]; kinetic method): 4.02 | logβ3 Cu(I) ([4]; kinetic method): 4.29

CSCCN(CCSC)CCSC [TMMEA, tris(2-methylthioethyl)amine]
protonation constant ([2]; aqueous solution): 8.36

Reference: article PMC3983694 (Journal of the American Chemical Society, 2013)
